# The source made the active and inactive calls. The rule behind the calls is not given here.
# Legend:
# Mus musculus [1] = assay: Neurotoxicity in CF1 albino mouse assessed as motor impairment at 300 mg/kg, ip after 0.5 hrs; assay type: toxicity, organism-based; design: dose 300 mg/kg, route intraperitoneal; conditions: in vivo
# Mus musculus [2] = assay: Teratogenic effect in SWV mouse assessed as live fetuses at 310 mg/kg, ip administered on morning of day 8 of gestation; assay type: toxicity, organism-based; design: dose 310 mg/kg, route intraperitoneal; conditions: in vivo
# Procedure, shortened: (§1)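 Two-month-old nulligravid SWV females were mated overnight and checked for vaginal plugs the next morning; gestation onset was set at 10 p.m. the previous night. On gestation day 8.5, each dam received a single ip injection (0.55-2.7 mmol/kg range) or vehicle (25% aqueous Cremophor EL) at 10 μL/g body weight. Litters were scored for implants, resorptions, live and dead fetuses, and fetuses with neural tube defects.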
# Mus musculus [3] = assay: Anticonvulsant activity in CF1 albino mouse assessed as inhibition of maximal electroshock-induced seizures at 100 mg/kg, ip after 0.5 hrs; assay type: functional, organism-based; design: dose 100 mg/kg
# Procedure, shortened: (§2)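 Test compounds suspended in 0.5% methylcellulose and given ip to adult male CF no. 1 albino mice (18-25 g) at 0.01 mL/g body weight before maximal electroshock challenge.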
# Rattus norvegicus [4] = assay: Neurotoxicity in Sprague-Dawley rat assessed as motor impairment at 30 mg/kg, po after 0.25 to 4 hrs; conditions: in vivo
# Mus musculus [5] = assay: Neurotoxicity in CF1 albino mouse assessed as motor impairment at 30 mg/kg, ip after 4 hrs; assay type: toxicity, organism-based; design: dose 30 mg/kg, route intraperitoneal; conditions: in vivo
# Mus musculus [6] = assay: Teratogenic effect in SWV mouse assessed as live fetuses at 156 mg/kg, ip administered on morning of day 8 of gestation; assay type: toxicity, organism-based; design: dose 156 mg/kg, route intraperitoneal; conditions: in vivo; procedure, shortened: as §1
# Mus musculus [7] = assay: Neurotoxicity in CF1 albino mouse assessed as motor impairment at 30 mg/kg, ip after 0.5 hrs; assay type: toxicity, organism-based; design: dose 30 mg/kg, route intraperitoneal; conditions: in vivo
# Mus musculus [8] = assay: Teratogenic effect in SWV mouse assessed as resorptions at 511 mg/kg, ip administered on morning of day 8 of gestation; assay type: toxicity, organism-based; design: dose 511 mg/kg, route intraperitoneal; conditions: in vivo
# Procedure, shortened: (§3)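 SWV inbred mice: two-month-old nulligravid females mated overnight with males and checked for vaginal plugs next morning; gestation onset taken as 10 p.m. the previous night. On gestation day 8.5 each dam got one ip injection, 0.55–2.7 mmol/kg, in 25% aqueous Cremophor EL (vehicle controls dosed alike), 10 μL/g body weight. Litters and implants tallied; resorptions and live fetuses reported as counts with percentages.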
# Mus musculus [9] = assay: Neurotoxicity in CF1 albino mouse assessed as motor impairment at 100 mg/kg, ip after 0.5 hrs; assay type: toxicity, organism-based; design: dose 100 mg/kg, route intraperitoneal; conditions: in vivo
# [10] = Teratogenic effect in SWV mouse assessed as dead fetuses at 91 mg/kg, ip administered on morning of day 8 of gestation; conditions: in vivo
# [11] = Teratogenic effect in SWV mouse assessed as dead fetuses at 522 mg/kg, ip administered on morning of day 8 of gestation; conditions: in vivo, read-out: Ratio TD50/ED50
# Mus musculus [12] = assay: Anticonvulsant activity in CF1 albino mouse assessed as inhibition of maximal electroshock-induced seizures at 300 mg/kg, ip after 4 hrs; assay type: functional, organism-based; design: dose 300 mg/kg; procedure, shortened: as §2
# Mus musculus [13] = assay: Teratogenic effect in SWV mouse assessed as fetuses with neural tube deffects at 156 mg/kg, ip administered on morning of day 8 of gestation; assay type: toxicity, organism-based; design: dose 156 mg/kg, route intraperitoneal; conditions: in vivo; procedure, shortened: as §1
# Mus musculus [14] = assay: Anticonvulsant activity in CF1 albino mouse assessed as inhibition of subcutaneous pentylenetetrazole-induced seizures at 100 mg/kg, ip after 0.5 hrs; assay type: functional, organism-based; design: dose 100 mg/kg
# Procedure, shortened: (§4)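 Adult male CF no. 1 albino mice (18-25 g) dosed ip with compound suspended in 0.5% methylcellulose (0.01 mL/g). Convulsant: pentylenetetrazol dissolved in 0.9% saline as a 0.85% solution for mice, given subcutaneously.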
# Mus musculus [15] = assay: Anticonvulsant activity in CF1 albino mouse assessed as inhibition of subcutaneous pentylenetetrazole-induced seizures at 300 mg/kg, ip after 4 hrs; assay type: functional, organism-based; design: dose 300 mg/kg; procedure, shortened: as §4
# Mus musculus [16] = assay: Teratogenic effect in SWV mouse assessed as live fetuses at 511 mg/kg, ip administered on morning of day 8 of gestation; assay type: toxicity, organism-based; design: dose 511 mg/kg, route intraperitoneal; conditions: in vivo; procedure, shortened: as §3
# Mus musculus [17] = assay: Anticonvulsant activity in CF1 albino mouse assessed as inhibition of maximal electroshock-induced seizures at 300 mg/kg, ip after 0.5 hrs; assay type: functional, organism-based; design: dose 300 mg/kg; procedure, shortened: as §2
# Mus musculus [18] = assay: Anticonvulsant activity in CF1 albino mouse assessed as inhibition of subcutaneous pentylenetetrazole-induced seizures at 100 mg/kg, ip after 4 hrs; assay type: functional, organism-based; design: dose 100 mg/kg; procedure, shortened: as §4
# Mus musculus [19] = assay: Teratogenic effect in SWV mouse assessed as fetuses with neural tube deffects at 310 mg/kg, ip administered on morning of day 8 of gestation; assay type: toxicity, organism-based; design: dose 310 mg/kg, route intraperitoneal; conditions: in vivo; procedure, shortened: as §1
# Mus musculus [20] = assay: Teratogenic effect in SWV mouse assessed as resorptions at 156 mg/kg, ip administered on morning of day 8 of gestation; assay type: toxicity, organism-based; design: dose 156 mg/kg, route intraperitoneal; conditions: in vivo; procedure, shortened: as §3
# Mus musculus [21] = assay: Anticonvulsant activity in CF1 albino mouse assessed as inhibition of subcutaneous pentylenetetrazole-induced seizures at 30 mg/kg, ip after 4 hrs; assay type: functional, organism-based; design: dose 30 mg/kg; procedure, shortened: as §4
# Mus musculus [22] = assay: Anticonvulsant activity in CF1 albino mouse assessed as inhibition of subcutaneous pentylenetetrazole-induced seizures at 30 mg/kg, ip after 0.5 hrs; assay type: functional, organism-based; design: dose 30 mg/kg; procedure, shortened: as §4
# Mus musculus [23] = assay: Anticonvulsant activity in CF1 albino mouse assessed as inhibition of subcutaneous pentylenetetrazole-induced seizures at 300 mg/kg, ip after 0.5 hrs; assay type: functional, organism-based; design: dose 300 mg/kg; procedure, shortened: as §4
# Rattus norvegicus [24] = species on record: Rattus norvegicus; assay: Protective index, ratio of TD50 for rat to ED50 for maximal electroshock-induced rat seizure model
# Mus musculus [25] = assay: Teratogenic effect in SWV mouse assessed as resorptions at 310 mg/kg, ip administered on morning of day 8 of gestation; assay type: toxicity, organism-based; design: dose 310 mg/kg, route intraperitoneal; conditions: in vivo; procedure, shortened: as §3
# Mus musculus [26] = assay: Neurotoxicity in CF1 albino mouse assessed as motor impairment at 300 mg/kg, ip after 4 hrs; assay type: toxicity, organism-based; design: dose 300 mg/kg, route intraperitoneal; conditions: in vivo
# Mus musculus [27] = assay: Neurotoxicity in CF1 albino mouse assessed as motor impairment at 100 mg/kg, ip after 4 hrs; assay type: toxicity, organism-based; design: dose 100 mg/kg, route intraperitoneal; conditions: in vivo
# Mus musculus [28] = assay: Anticonvulsant activity in CF1 albino mouse assessed as inhibition of maximal electroshock-induced seizures at 30 mg/kg, ip after 4 hrs; assay type: functional, organism-based; design: dose 30 mg/kg; procedure, shortened: as §2
# Mus musculus [29] = assay: Anticonvulsant activity in CF1 albino mouse assessed as inhibition of maximal electroshock-induced seizures at 30 mg/kg, ip after 0.5 hrs; assay type: functional, organism-based; design: dose 30 mg/kg; procedure, shortened: as §2
# Rattus norvegicus [30] = assay: Anticonvulsant activity in po dosed rat assessed as inhibition of maximal electroshock-induced seizures
smiles,measurement,setting,value
CCCC(CC)C(=O)Nc1ccc(S(N)(=O)=O)cc1 (stereo not given),Activity,Mus musculus [1],Non-toxic
same,Activity,Mus musculus [2],28%
same,Activity,Mus musculus [3],inactive
same,Activity,Rattus norvegicus [4],Non-toxic
same,Activity,Mus musculus [5],Non-toxic
same,Activity,Mus musculus [6],84.3%
same,Activity,Mus musculus [7],Non-toxic
same,Activity,Mus musculus [8],98.5%
same,Activity,Mus musculus [9],Non-toxic
same,ED50,[10],11.6 mg/kg
same,selectivity ratio,[11],43.1
same,Activity,Mus musculus [12],Active
same,Activity,Mus musculus [13],1%
same,Activity,Mus musculus [14],inactive
same,Activity,Mus musculus [15],inactive
same,Activity,Mus musculus [16],1.5%
same,Activity,Mus musculus [17],inactive
same,Activity,Mus musculus [18],inactive
same,Activity,Mus musculus [19],13.3%
same,Activity,Mus musculus [20],15.7%
same,Activity,Mus musculus [21],inactive
same,Activity,Mus musculus [22],inactive
same,Activity,Mus musculus [23],inactive
same,Ratio TD50/ED50,Rattus norvegicus [24],>43.1
same,Activity,Mus musculus [25],72%
same,Activity,Mus musculus [26],Non-toxic
same,Activity,Mus musculus [27],Non-toxic
same,Activity,Mus musculus [28],inactive
same,Activity,Mus musculus [29],inactive
same,ED50,Rattus norvegicus [30],11.6 mg/kg
